Results: publication PMC11022936 (Drug Metabolism and Disposition, 2023)
“And” between values parts separate entries of the source, which are not always exact repeats. Identical values can stand only once. Like-named read-outs stand apart in the source and are kept apart here.

How the values were obtained:
[1] = dogs; ref Inghardt et al., 2022; cited from earlier work
[2] = rats; ref Inghardt et al., 2022; cited from earlier work
[3] = Dog 3-month repeated-dose GLP toxicity study; details: both, in vivo, po, 100 mg/kg/day
[4] = Fraction unbound in plasma, equilibrium dialysis; type: in vitro ADME; details: rat plasma, 10 µmol/L, 37°C, 16 h, mean ± S.D., n = 3
Procedure, shortened: (§1)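 Equilibrium dialysis used frozen pooled plasma (n>3 donors, K2-EDTA): human (mixed sex), rat (male Han Wistar), dog (male beagle). Plasma spiked with test compound at 0.1, 1.0 or 10 was dialysed against phosphate buffer pH 7.4 for 16 h at 37°C, in triplicate. Calibration standards were made in spiked plasma. fu = buffer concentration / plasma concentration. Recovery = total compound found after dialysis / total added.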

[5] = Mouse 28-day repeat dose, plasma metabolite profiling; type: in vivo; details: mouse plasma AUC0-24h pool
[6] = system: MPO; details: read-out: potency toward MPO (IC50); in vitro; ref Inghardt et al., 2022; cited from earlier work
[7] = Human MAD study, plasma AUC0-24h pools, metabolite concentrations; type: in vivo; details: human AUC0-24h plasma pool
Procedure, shortened: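 Plasma came from healthy male volunteers given unlabelled test compound once daily in a phase I multiple-ascending-dose study. Groups: 5 mg (day 10, n = 8), 10 mg (day 14, n = 8), 15 mg (day 10, n = 7). Samples were pooled time-proportionally across participants into one AUC0-24h pool per dose, protein-precipitated and run by LC-HRMS. DRE = summed concentrations of parent plus quantified metabolites.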

[8] = Fraction unbound in plasma, equilibrium dialysis; type: in vitro ADME; details: human plasma, 1 µmol/L, 37°C, 16 h, mean ± S.D., n = 3
Procedure, shortened: as §1

[9] = ref Inghardt et al., 2022; cited from earlier work
[10] = Rat 3-month repeated-dose GLP toxicity study; details: both, SD, in vivo, po, 125 mg/kg/day
[11] = Fraction unbound in plasma, equilibrium dialysis; type: in vitro ADME; details: dog plasma, 10 µmol/L, 37°C, 16 h, mean ± S.D., n = 3
Procedure, shortened: as §1

[12] = type: in vivo, rat; details: for Total % of dose (total radioactivity in sample), feces / Total % of dose (total radioactivity in sample), urine / percentage of dose in feces / percentage of dose in urine: 0-48 h pool; for percentage of dose in feces / percentage of dose in urine: single oral 40 mg/kg; for concentration at 1 h / concentration at 3 h / concentration at 8 h: Han Wistar, rat, plasma, po; for administered dose recovered in feces (mean) / urinary excretion of administered dose (mean): intact male and female rats
[13] = human; ref Tong et al., 2010; cited from earlier work
[14] = BDC male rats, oral, 0-24 h pool
[15] = female intact rats, oral 40 mg/kg
[16] = female intact rats, oral 40 mg/kg, 40 mg/kg
[17] = male intact rats, oral 40 mg/kg, 40 mg/kg
[18] = male intact rats, oral 40 mg/kg, listed as [^14C]AZD4831, 40 mg/kg

For `C[C@@H](N)c1cc(Cl)ccc1Cn1c(=S)[nH]c(=O)c2[nH]ccc21` [AZD4831, (R)-1-(2-(1-aminoethyl)-4-chlorobenzyl)-2-thioxo-2,3-dihydro-1H-pyrrolo[3,2-d]pyrimidin-4(5H)-one], the bioavailability [1] is given as “good bioavailability”, the clearance [1] is given as “moderate clearance” and the bioavailability [2] is given as “good bioavailability”. For the same compound, the clearance [2] was “moderate clearance”, the NOAEL at 3 month [3] was 100 mg/kg/day and the “percentage free drug in plasma” value [4] was 22.0 ± 0.49%. The “Drug-Related Exposure (%)” value ([5]; day 28, Female (125 mg/kg)) was 76%, the “Drug-Related Exposure (%)” value ([5]; day 28, Female (250 mg/kg)) was 74% and the “Drug-Related Exposure (%)” value ([5]; day 28, Female (500 mg/kg)) was 57%. The “Drug-Related Exposure (%)” value ([5]; day 28, Male (125 mg/kg)) was 78%, the IC50 [6] was 1.5 nM and the plasma concentration ([7]; 5 mg once daily) was 0.028 µM. For the same compound, the plasma concentration ([7]; 10 mg once daily) was 0.053 µM, the plasma concentration ([7]; 15 mg once daily) was 0.086 µM and the “percentage free drug in plasma” value [8] was 36.1 ± 1.0%. For the same compound, the permeability [9] was “high permeability”, the NOAEL at 3 month [10] was 125 mg/kg/day and the “percentage free drug in plasma” value [11] was 31.9 ± 0.50%. For the same compound, the “dose fraction excreted in bile within 0-24 hours” value ([12]; BDC female rats, oral 40 mg/kg) was 10%, the “percent of administered dose in bile” value ([12]; BDC female rats, oral, 0-24 h pool) was 0.2% and the “dose fraction excreted in bile within 0-24 hours” value ([12]; BDC male rats, oral 40 mg/kg) was 21%. The “percent of administered dose in bile” value [12, 14] was under 0.1%, the “percent of dose in feces” value [12, 14] was 20% and the “percent of dose in urine” value [12, 14] was 26%. For the same compound, the “Sum % of dose (integrated radioactive peaks), feces” value [12, 15] was 35.5 % of dose, the “Sum % of dose (integrated radioactive peaks), urine” value [12, 15] was 31.3 % of dose and the “Total % of dose (total radioactivity in sample), feces” value (“Total % of dose … feces” below) [12, 16] was 43 % of dose. The “Total % of dose (total radioactivity in sample), urine” value (“Total % of dose … urine” for short) [12, 16] was 34 % of dose, the “Total % of dose … urine” value ([12]; female intact rats, oral 40 mg/kg, listed as [^14C]AZD4831, 40 mg/kg) was 34.4 % of dose and the “percentage of dose in feces” value ([12]; female intact rats, 40 mg/kg) was 31 % of dose and 30.7 % of dose. The “percentage of dose in urine” value ([12]; female intact rats, 40 mg/kg) was 30 % of dose and 30.3 % of dose, the “Sum µmol equiv/L (integrated radioactive peaks) in plasma” value (from here on “Sum µmol equiv/L”) ([12]; female rats, 1 h) was 10.4 µmol equiv/L and the “Total µmol equiv/L (total radioactivity) in plasma” value (“Total µmol equiv/L” for short) ([12]; female rats, 1 h, oral) was 12.5 µmol equiv/L. The “% of total radioactivity in plasma” value ([12]; female rats, 1 h, oral 40 mg/kg) was 72.8 % of total, the “Sum µmol equiv/L” value ([12]; female rats, 3 h) was 13.8 µmol equiv/L and the “Total µmol equiv/L” value ([12]; female rats, 3 h, oral) was 15.9 µmol equiv/L. The “% of total radioactivity in plasma” value ([12]; female rats, 3 h, oral 40 mg/kg) was 77.5 % of total, the “Sum µmol equiv/L” value ([12]; female rats, 8 h) was 11.7 µmol equiv/L and the “Total µmol equiv/L” value ([12]; female rats, 8 h, oral) was 13.4 µmol equiv/L. The “% of total radioactivity in plasma” value ([12]; female rats, 8 h, oral 40 mg/kg) was 82.1 % of total, the concentration at 1 h ([12]; female, 40 mg/kg) was 9.1 µM and the concentration at 3 h ([12]; female, 40 mg/kg) was 12.3 µM. The concentration at 8 h ([12]; female, 40 mg/kg) was 11 µM, the “administered dose recovered in feces (mean)” value ([12]; intravenous) was 46.9% and the “urinary excretion of administered dose (mean)” value ([12]; intravenous) was 37.7%. The “administered dose recovered in feces (mean)” value ([12]; oral) was 51.9%, the “urinary excretion of administered dose (mean)” value ([12]; oral) was 32.0% and the “Sum % of dose (integrated radioactive peaks), feces” value ([12]; male intact rats, oral 40 mg/kg) was 45.9 % of dose. For the same compound, the “Total % of dose … feces” value [12, 17] was 59 % of dose, the “Total % of dose … urine” value [12, 17] was 28 % of dose and the “Total % of dose … feces” value [12, 18] was 58.7 % of dose. For the same compound, the “Total % of dose … urine” value [12, 18] was 28.2 % of dose, the “percentage of dose in feces” value ([12]; male intact rats, 40 mg/kg) was 40 % of dose and 39.6 % of dose and the “percentage of dose in urine” value ([12]; male intact rats, 40 mg/kg) was 20 % of dose and 20.3 % of dose. For the same compound, the “Sum µmol equiv/L” value ([12]; male rats, 1 h) was 20.3 µmol equiv/L, the “Total µmol equiv/L” value ([12]; male rats, 1 h, oral) was 23.4 µmol equiv/L and the “% of total radioactivity in plasma” value ([12]; male rats, 1 h, oral 40 mg/kg) was 78.2 % of total. For the same compound, the “Sum µmol equiv/L” value ([12]; male rats, 3 h) was 13.6 µmol equiv/L, the “Total µmol equiv/L” value ([12]; male rats, 3 h, oral) was 17.1 µmol equiv/L and the “% of total radioactivity in plasma” value ([12]; male rats, 3 h, oral 40 mg/kg) was 66.8 % of total. The “Sum µmol equiv/L” value ([12]; male rats, 8 h) was 13.7 µmol equiv/L, the “Total µmol equiv/L” value ([12]; male rats, 8 h, oral) was 16.9 µmol equiv/L and the “% of total radioactivity in plasma” value ([12]; male rats, 8 h, oral 40 mg/kg) was 70.9 % of total. For the same compound, the concentration at 1 h ([12]; male, 40 mg/kg) was 18.3 µM, the concentration at 3 h ([12]; male, 40 mg/kg) was 11.4 µM and the concentration at 8 h ([12]; male, 40 mg/kg) was 12 µM. The “radioactivity recovered in bile (mean)” value ([12]; orally dosed BDC female rats) was 10.4%, the “radioactivity recovered in feces (mean)” value ([12]; orally dosed BDC female rats) was 23.2% and the “radioactivity recovered in urine (mean)” value ([12]; orally dosed BDC female rats) was 54.7%. For the same compound, the “radioactivity recovered in bile (mean)” value ([12]; orally dosed BDC male rats) was 21.4%, the “radioactivity recovered in feces (mean)” value ([12]; orally dosed BDC male rats) was 27.5% and the “radioactivity recovered in urine (mean)” value ([12]; orally dosed BDC male rats) was 37.3%. The “share of radioactivity (integrated radiochromatographic peaks) in plasma” value ([12]; rats, oral 40 mg/kg, all time points (1, 3, 8 h)) was over 67%.

In the case of `c1cc2c3c(c1)[C@H]1CCC[C@H]1CN3CCNC2` [vabicaserin], the “exposure of the carbamoyl glucuronide metabolite relative to parent” value [13] is given as 60 fold.
